Source: PubChem BioAssay
KCNQ1 pot: potentiators or activators of KCNQ1 channel, primary screen, cell-based, thallium flux, high-throughput. AID 2648, 2010. CHO-K1 KCNQ1, thallium flux FluxOR fluorescence; hits give high values. B-score at 10 µM. Potassium voltage-gated channel subfamily KQT member 1 (Homo sapiens), P51787. actives 0.35% (n = 310,000);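 active = fluorescence ratio B-score, a plate-corrected score, at least three library SD, with initial intensity B-score within 5 SD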
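Assay system: CHO-K1 cells stably expressing KCNQ1. Medium: assay buffer for compound exposure, DMSO matched across wells. Timing: 37 °C overnight plating, 90-min dark dye load, 20-min compound pretreatment. Signal: kinetic FluxOR fluorescence, 10 s baseline plus 110 s post-stimulus.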
Kir21 block: inhibitors of mouse Kir2.1 inward-rectifier potassium channel; Inward rectifier potassium channel 2 (Mus musculus), P35561; HEK293-Kir2.1, FluxOR thallium flux fluorescence; hits give low values; B-score at 10 µM; actives 0.85% (n = 310,000);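 active = fluorescence ratio B-score at or below minus 3 SD of library scores, with starting-brightness B-score within 2 SD, cut at about -4.2 in these data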;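 note: channel flux triggered by added potassium and thallium sulfate stimulus; B-score of peak minus minimum fluorescence over baseline after thallium stimulus; more negative B-score means stronger Kir2.1 block with less thallium influx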
Target sequence (P35561 whole entry, looked up): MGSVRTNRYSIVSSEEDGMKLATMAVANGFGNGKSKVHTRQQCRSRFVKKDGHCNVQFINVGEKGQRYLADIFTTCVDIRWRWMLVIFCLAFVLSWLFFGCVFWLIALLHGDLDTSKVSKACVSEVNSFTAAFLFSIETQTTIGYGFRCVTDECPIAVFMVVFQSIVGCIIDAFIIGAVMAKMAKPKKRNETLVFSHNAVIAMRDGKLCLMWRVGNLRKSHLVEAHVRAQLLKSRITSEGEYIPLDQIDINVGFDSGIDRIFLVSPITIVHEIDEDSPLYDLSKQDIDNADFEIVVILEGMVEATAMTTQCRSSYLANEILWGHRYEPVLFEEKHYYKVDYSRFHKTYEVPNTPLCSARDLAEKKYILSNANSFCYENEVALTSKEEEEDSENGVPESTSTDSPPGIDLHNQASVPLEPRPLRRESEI
hERG rescue: hERG rescue from dofetilide block, primary screen, cell-based, CHO-hERG, FluxOR thallium flux, dofetilide IC70; Voltage-gated inwardly rectifying potassium channel KCNH2 (Homo sapiens), Q12809; dofetilide IC70 present; activation (rescue from dofetilide block), less the hit threshold, % at 10 µM; actives 0.51% (n = 310,000); AID 1511, 2009;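 active = activation above the mean of controls blocked by dofetilide plus 5 SD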;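 note: thallium influx through hERG after potassium depolarization seen as dye fluorescence rise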
KCNK3 inh: human KCNK3 channel inhibitors, primary screen, CHO cells, FluxOR thallium flux, B-score. AID 602410, 2012. FluxOR fluorescence; hits give low values. Potassium channel subfamily K member 3 (Homo sapiens), O14649. actives 0.84% (n = 340,000). B-score at 10 µM;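 active = B-score under library mean minus 4 SD, starting fluorescence ratio at most library mean plus 5 SD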;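 note: more negative B-score means stronger inhibition of thallium flux through KCNK3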
KCNQ1 block: inhibitors of human KCNQ1 channel, primary screen, cell-based, thallium flux, high-throughput; Potassium voltage-gated channel subfamily KQT member 1 (Homo sapiens), P51787; CHO-K1 KCNQ1, FluxOR thallium flux fluorescence; hits give high values; B-score at 10 µM; actives 1.3% (n = 310,000);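 active = compounds whose thallium flux B-score, printed positive for inhibition, exceeds three library SD while starting fluorescence stays within three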;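 note: channel opened by potassium depolarization with thallium stimulus after 20 min compound exposure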
KCNK9 inh: KCNK9 potassium channel inhibitors, primary screen, HEK293 cells, thallium flux; Potassium channel subfamily K member 9 (Homo sapiens), Q9NPC2; actives 1.2% (n = 310,000); FluxOR thallium flux fluorescence; hits give low values; B-score at 10 µM;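 active = ratio B-score over 3 SD below the library mean, with starting fluorescence within 5 SD of its mean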;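 note: negative B-score means less thallium flux so channel inhibition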
Each line names hits and unclear results; the compound was inactive in the other large screens. Sampled rows, rich in hits. Any-hit rate of the full collection: about 3.8%.

NS(=O)(=O)c1ccc(CCNC(=O)C(=O)NCC2OCCN2S(=O)(=O)c2cc(F)ccc2F)cc1 (stereo not drawn)	none
COC(=O)c1ccc(CN(c2ccccn2)S(=O)(=O)c2ccccc2)cc1	none
COC(=O)N1C(=O)[C@@](Cc2ccccc2)(c2ccccc2)N1C(=O)OC	hERG rescue 5.4
CCCC(=O)Nc1cc(C(=O)O)ccc1S(=O)(=O)c1ccc(Cl)cc1	none
CCOCCCNC(=O)C(NC(=O)c1ccccc1O)c1ccc(C)cc1 (stereo not drawn)	none
Cc1cc(S(=O)(=O)NC2CCCCC2)ccc1OCC(=O)NCc1ccccn1	none
COc1ccc(/C(C)=N/NC(=O)CNC(=O)C(c2ccccc2)c2ccccc2)c(OC)c1	none
CSc1ccc(C(=O)C2CCCN(C(=O)c3csc(C(C)=O)c3)C2)cc1 (stereo not drawn)	none
O=C(NC(=S)Nc1nc2ccccc2s1)c1cccs1	KCNQ1 pot 54, hERG rescue 52
Cc1ccc[n+](CC(=O)Nc2ccc(Cl)c([N+](=O)[O-])c2)c1	none
NCCCC[C@@H](C(=O)N1CCNCC1)n1cc(CCC(=O)O)nn1	none
CCOc1ccc(NC(=O)CN(C)C(=O)c2c(-c3c(F)cccc3Cl)noc2C)cc1OCC	KCNQ1 pot 8
O=S(=O)(CS(=O)(=O)c1ccccc1)c1ccccc1	none (no result: KCNQ1 pot, Kir21 block, hERG rescue, KCNQ1 block, KCNK9 inh)
COCC(Cc1ccccc1)NC(=O)Cn1cc(C)c(=O)[nH]c1=O (stereo not drawn)	none (no result: KCNQ1 pot, Kir21 block, hERG rescue, KCNQ1 block, KCNK9 inh)
Oc1ccc(CN2CCCCC2)c2cccnc12	none
COc1ccc(S(=O)(=O)N2CCc3cc4c(cc3C2C)OCCCO4)cc1 (stereo not drawn)	Kir21 block -4.4
CCn1c2ccccc2c2cc(/C=N/NC(=O)c3ccccc3)ccc21	hERG rescue 6.4
O=C(Nc1ccccc1)N1CCN(c2cccc(C(F)(F)F)c2)CC1	KCNK9 inh -7.44
COc1ccc(-c2nsc3c(N4CCCCC4)ncnc23)cc1	hERG rescue 8.0
CCCc1cc(-c2[nH]ncc2-c2ccc3c(c2)OCCCO3)c(O)cc1O	KCNQ1 block 6
S=C(NCCSCc1c(Cl)cccc1Cl)Nc1ccccc1	Kir21 block -5.1
C/C(=C\c1ccco1)C1C(C#N)=C(N)OC2=C1C(=O)CC(C)(C)C2 (stereo not drawn)	none
CC(C)c1ccc(NC(=O)/C(C#N)=C/c2ccncc2)cc1	KCNQ1 pot 8
O=C(Nc1cc(Oc2ccccc2)cc([N+](=O)[O-])c1)C12CC3CC(C1)CC(n1cnc(Cl)n1)(C3)C2	KCNQ1 block 12
COC(=O)C(Cc1ccc(O)cc1)N1Cc2ccccc2C1=O (stereo not drawn)	none
CCCCN(C)C(=O)CCCc1c[nH]c2ccccc12	KCNK9 inh -7.8
O=C(Nc1nncs1)C1COc2ccccc2O1 (stereo not drawn)	none
O=C(NNC(=O)C1CCN(Cc2ccc(Cl)c(Cl)c2)CC1)c1cccs1	none
CCOc1ccc(C(=O)Nc2ccccc2C(=O)O)cc1	hERG rescue 7.5
O=[N+]([O-])c1cc(Cl)cc(/C=N/Nc2nc3ccccc3s2)c1O	KCNQ1 block 6
CC[C@@H](C)[C@H](CN[C@H](CNC)C(C)C)NC[C@@H](C)c1ccc(CC(C)C)cc1	Kir21 block -8.8, KCNQ1 block 8
COc1ccccc1N1N=C(C(=O)c2ccccc2)C2C(=O)N(c3ccc(Br)cc3)C(=O)C21 (stereo not drawn)	none
OC(CNCc1ccccc1)(c1ccc(F)cc1)c1ccc(F)cc1	Kir21 block -7.3, KCNK9 inh -7.7
Oc1ccc(CN2CCc3ccccc3C2)c2cccnc12	Kir21 block -10.3
Cc1ccc(S(=O)(=O)N2CCN(C(=O)CCNC(=O)c3ccccc3Cl)CC2)cc1	none (no result: KCNQ1 pot, Kir21 block, hERG rescue, KCNQ1 block, KCNK9 inh)
CCOC(=O)C1=C(O)C(=O)NC(c2ccccc2)=C(OC2CCCCC2)C1	none
O=C(/C=C/c1ccc(OCCCF)cc1)Nc1ccnc(-c2cccnc2)n1	none
COc1cc2cnc(-c3ccccc3F)cc2cc1OC	none (no result: KCNQ1 pot, Kir21 block, hERG rescue, KCNQ1 block, KCNK9 inh)
N#C/C(=C(/O)c1ccc2c(c1)OCO2)c1nc2cc(C(F)(F)F)ccc2s1	KCNQ1 block 11
Cc1cccc(S(=O)(=O)c2c(N)n(Cc3ccco3)c3nc4ccccc4nc23)c1	KCNQ1 block 6
Oc1c(Br)cc(Br)cc1C=NCc1ccc(F)cc1	KCNQ1 pot 12
CC(C(=O)N1CCCC1)N1CCN(c2ccccc2O)CC1 (stereo not drawn)	hERG rescue 11
Cc1cc(C(=O)Nn2c(-c3ccc(Br)cc3)nc3ccccc3c2=O)ccc1[N+](=O)[O-]	KCNQ1 block 6
COc1ccc(/C=C/C(O)=C2/C(=O)NC3(C)CC2c2ccccc2O3)c(OC)c1OC (stereo not drawn)	none
Cc1nn(-c2ccccc2)c(Cl)c1/C=C1\SC(=S)NC1=O	KCNQ1 pot 28, hERG rescue 19
c1ccc2c(NCCc3c[nH]c4ccccc34)c3ccccc3nc2c1	Kir21 block -12, KCNQ1 block 7
COC(=O)c1ccc(-c2sc3nc(N4CCOCC4)c4c(c3c2N)CCCC4)o1	KCNQ1 block 6, KCNK9 inh -9.2 (no result: KCNK3 inh)
O=C1NCCCC1C(=O)N/N=C/c1ccccc1O (stereo not drawn)	none
COC(=O)c1ccccc1-c1ccc(/C=N/Nc2nc(N3CCCC3)nc(N3CCCC3)n2)o1	KCNQ1 block 6
COc1ccccc1N(Cc1ccccc1)S(=O)(=O)c1cccc(C(=O)Nc2ccc(C)cn2)c1	KCNQ1 block 6
Cc1ccc(-n2[nH]c(C)c(C=Nc3cc(C)ccn3)c2=O)cc1	none
O=c1ccc(-c2ccccc2)nn1Cc1ccccc1	none
COc1ccc(CCn2c(-c3ccc(OC)cc3)nc3c(c(=O)c4ccccc4n3C)c2=O)cc1	none
Cc1c(CCOC(=O)CC23CC4CC(CC(C4)C2)C3)sc[n+]1CC(=O)c1ccccc1	KCNQ1 block 6
COc1cccc(CNc2ccc(C(=O)O)cc2)c1OCc1ccccc1	none
Cn1c(SCC(=O)NCc2ccco2)nnc1-c1cccs1	none
COc1ccc(CCNC(=O)CSc2ccc(-c3cccs3)nn2)cc1	none
CC(CC(=O)OCC(=O)NC1CCS(=O)(=O)C1)c1ccccc1 (stereo not drawn)	none (no result: KCNQ1 pot, Kir21 block, hERG rescue, KCNQ1 block, KCNK9 inh)
CCOc1cc(CNC2CCCC2)cc(Cl)c1OCc1ccccc1	Kir21 block -8.76
